From ChEMBL document CHEMBL1811811, “Characterization of anticancer properties of 2,6-diisopropylphenol-docosahexaenoate and analogues in breast cancer cells” (Bioorg Med Chem, 2010)
Calls of active or inactive are those of the source. The rule behind the calls is not given here.

What was measured:
MDA-MB-231 [1] = experiment: Growth inhibition of human MDA-MB-231 cells after 48 hrs by WST1 assay; assay type: functional, cell-based
Method in brief: (§1)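 Cells seeded at 5000/well, grown overnight (18 h) in DMEM complete medium, then switched to DMEM with 2% FBS plus treatment for 48 h at 37 °C, 5% CO2; ethanol vehicle control. WST-1 read at day 0 (baseline, X) and end; growth normalized as (Y−X)/X×100, 100 to 0 = growth inhibition, 0 to −100 = cell death. Mean ± SD, at least four experiments.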

MDA-MB-231 [2] = experiment: Total growth inhibition of human MDA-MB-231 cells after 48 hrs by WST1 assay; assay type: functional; method in brief: as §1
MDA-MB-231 [3] = experiment: Induction of apoptosis in human MDA-MB-231 cells assessed as viable cells at 1 uM after 24 hrs by annexin V/propidium iodide staining based FACS flow cytometry (reference value: 89 +/- 1 %); assay type: functional; details: MDA-MB-231, 24 h, read-out: Activity
MCF7 [4] = experiment: Cytotoxicity against human MCF7 cells at 25 uM after 48 hrs by WST1 assay; assay type: functional, cell-based; method in brief: as §1
MDA-MB-231 [5] = experiment: Cytotoxicity against human MDA-MB-231 cells at 10 uM after 48 hrs by WST1 assay; assay type: functional, cell-based; method in brief: as §1
MCF7 [6] = experiment: Growth inhibition of human MCF7 cells at 25 uM after 48 hrs by WST1 assay; assay type: functional, cell-based; method in brief: as §1
MDA-MB-231 [7] = experiment: Induction of apoptosis in human MDA-MB-231 cells assessed as viable cells at 10 uM after 24 hrs by annexin V/propidium iodide staining based FACS flow cytometry (reference value: 89 +/- 1 %); assay type: functional; details: MDA-MB-231, 24 h, read-out: Activity
MDA-MB-231 [8] = experiment: Induction of apoptosis in human MDA-MB-231 cells assessed as apoptotic cells at 1 uM after 24 hrs by annexin V/propidium iodide staining based FACS flow cytometry (reference value: 1.8 +/- 0.3 %); assay type: functional
MDA-MB-231 [9] = experiment: Induction of apoptosis in human MDA-MB-231 cells assessed as apoptotic cells at 10 uM after 24 hrs by annexin V/propidium iodide staining based FACS flow cytometry (reference value: 1.8 +/- 0.3 %); assay type: functional
MDA-MB-231 [10] = experiment: Induction of apoptosis in human MDA-MB-231 cells assessed as necrotic cells at 1 uM after 24 hrs by annexin V/propidium iodide staining based FACS flow cytometry (reference value: 9.2 +/- 0.8 %); assay type: functional
MDA-MB-231 [11] = experiment: Induction of apoptosis in human MDA-MB-231 cells assessed as necrotic cells at 10 uM after 24 hrs by annexin V/propidium iodide staining based FACS flow cytometry (reference value: 9.2 +/- 0.8 %); assay type: functional
MDA-MB-361 [12] = experiment: Growth inhibition of human MDA-MB-361 cells at 25 uM after 48 hrs by WST1 assay; assay type: functional, cell-based; method in brief: as §1
MDA-MB-361 [13] = experiment: Cytotoxicity against human MDA-MB-361 cells at 25 uM after 48 hrs by WST1 assay; assay type: functional, cell-based; method in brief: as §1
AU565 [14] = experiment: Growth inhibition of human AU565 cells at 25 uM after 48 hrs by WST1 assay; assay type: functional, cell-based; method in brief: as §1
AU565 [15] = experiment: Cytotoxicity against human AU565 cells at 25 uM after 48 hrs by WST1 assay; assay type: functional, cell-based; method in brief: as §1
HMEC [16] = experiment: Growth inhibition of human HMEC cells at 25 uM after 48 hrs by WST1 assay; assay type: cell-based; method in brief: as §1
HMEC [17] = experiment: Cytotoxicity against human HMEC cells at 25 uM after 48 hrs by WST1 assay; assay type: cell-based; method in brief: as §1
[18] = biological target: T1, Histone deacetylase (Homo sapiens) (UniProt Q13547+O15379+Q9UBN7+Q92769+Q9UQL6+Q8WUI4+Q9BY41+Q96DB2+P56524+Q9UKV0+Q969S8); experiment: Inhibition of HDAC in human MDA-MB-231 cells after 2 hrs; assay type: cell-based
Method in brief: (§2)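 Cells exposed 2 h at 37 °C to varying concentrations in DMEM/2% FBS, washed, trypsinized, adjusted to 2×10^6 cells/mL in PBS with 0.1% Triton X-100, and sonicated on ice. Total HDAC activity measured with a fluorometric kit; trichostatin A used as maximum inhibition to correct non-specific signal. Expressed as % of total HDAC activity versus vehicle.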

[19] = biological target: T1, Histone deacetylase (Homo sapiens); experiment: Inhibition of HDAC in human MDA-MB-231 cells at 10 to 25 uM after 2 hrs relative to control; assay type: cell-based; method in brief: as §2
Serum [20] = experiment: Stability in human serum at 1 mM incubated for 2 hrs at 37 degC by HPLC; details: 1000 µM
Serum [21] = experiment: Stability in mouse serum at 1 mM incubated for 2 hrs at 37 degC by HPLC; details: 1000 µM
[22] = biological target: T1, Histone deacetylase (Homo sapiens); experiment: Inhibition of HDAC in human MDA-MB-231 cells up to 25 uM after 2 hrs relative to control; assay type: cell-based
Method in brief: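 MDA-MB-231 cells treated 2 h at 37 °C in DMEM with 2% FBS with varying concentrations; rinsed in PBS, trypsinized, normalized to 2×10^6 cells/mL in PBS with 0.1% Triton X-100, sonicated on ice. Total (non-specific) HDAC activity measured with a fluorometric kit; trichostatin A used for maximum inhibition to correct non-specific readings. Expressed as % of total HDAC activity versus vehicle.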

MDA-MB-231 [23] = experiment: Growth inhibition of human MDA-MB-231 cells at 25 uM after 48 hrs by WST1 assay; assay type: functional, cell-based; method in brief: as §1
[24] = Homo sapiens, MDA-MB-231, 48 h, read-out: IC50

| SMILES | growth inhibition (GI) (MDA-MB-231 [1]) | IC50 (MDA-MB-231 [1]; [24]) | TGI (MDA-MB-231 [2]; MDA-MB-231, 48 h) | viability at 1 µM (MDA-MB-231 [3]) | Activity (MCF7 [4]) | growth inhibition (GI) (MCF7 [6]) | viability at 10 µM (MDA-MB-231 [7]) | Activity (MDA-MB-231 [8]) | Activity (MDA-MB-231 [9]) | Activity (MDA-MB-231 [10]) | Activity (MDA-MB-231 [11]) | growth inhibition (GI) (MDA-MB-361 [12]) | Activity (MDA-MB-361 [13]) | growth inhibition (GI) (AU565 [14]) | Activity (AU565 [15]) | Activity (HMEC [16]) | Activity (HMEC [17]) | other results |
| --- | --- | --- | --- | --- | --- | --- | --- | --- | --- | --- | --- | --- | --- | --- | --- | --- | --- | --- |
| CC/C=C\C/C=C\C/C=C\C/C=C\C/C=C\C/C=C\CCC(=O)Oc1ccccc1 | inactive | > 25 µM | > 25 µM |  |  |  |  |  |  |  |  |  |  |  |  |  |  |  |
| CC/C=C\C/C=C\C/C=C\C/C=C\C/C=C\C/C=C\CCC(=O)Oc1c(C(C)C)cccc1C(C)C | Dose-dependent effect | 2.9 µM | 4.2 µM | 90.5% | Active | Active | 37.4% | 1.8% | 22.2% | 7.7% | 40.4% | Active | Active | Active | Active | Non-toxic | Non-toxic | Activity (MDA-MB-231 [5]): Active; inhibition [18]: Dose-dependent effect; inhibition [19]: 30%; Stability (Serum [20]): Stable; Stability (Serum [21]): Stable |
| CC/C=C\C/C=C\C/C=C\C/C=C\C/C=C\C/C=C\CCC(=O)Nc1c(C(C)C)cccc1C(C)C |  | 3.7 µM | 5.5 µM |  |  |  |  |  |  |  |  |  |  |  |  |  |  |  |
| CC/C=C\C/C=C\C/C=C\C/C=C\C/C=C\C/C=C\CCC(=O)Oc1ccc(C(C)C)cc1C(C)C | Dose-dependent effect | 7.3 µM | 12.6 µM |  |  |  |  |  |  |  |  |  |  |  |  |  |  |  |
| CC/C=C\C/C=C\C/C=C\C/C=C\C/C=C\C/C=C\CCC(=O)Nc1ccccc1 |  |  |  |  |  |  |  |  |  |  |  |  |  |  |  |  |  | IC50 (MDA-MB-231 [1]; mda-mb-231): Not Active; TGI (MDA-MB-231 [2]): inactive |
| CC/C=C\C/C=C\C/C=C\C/C=C\C/C=C\C/C=C\CCC(=O)Oc1ccccc1C(C)C | Dose-dependent effect | 8.2 µM | 12.1 µM | 89.6% | Active | Active | 36.2% | 1.8% | 26.4% | 8.6% | 37.5% | Active | Active | Active | Active | Non-toxic | Non-toxic | Activity (MDA-MB-231 [5]): Active; Stability (Serum [20]): Stable; Stability (Serum [21]): Stable |
| CC/C=C\C/C=C\C/C=C\C/C=C\C/C=C\C/C=C\CCC(=O)Oc1ccccc1C1CCCCC1 | Dose-dependent effect | 8.4 µM | 18.7 µM |  |  |  |  |  |  |  |  |  |  |  |  |  |  |  |
| CC(C)c1cccc(C(C)C)c1O [PROPOFOL] |  |  |  | 90.9% | inactive | inactive | 88.2% | 2% | 2.4% | 7.1% | 9.4% | inactive | inactive | inactive | inactive | Non-toxic | Non-toxic | inhibition [22]: inactive |
| CC/C=C\C/C=C\C/C=C\C/C=C\C/C=C\C/C=C\CCC(=O)O [DOCONEXENT] | Dose-dependent effect |  |  | 90.3% |  |  | 87.6% | 2.1% | 1.8% | 7.6% | 10.7% |  |  |  |  |  |  | growth inhibition (GI) (MDA-MB-231 [23]): inactive; inhibition [22]: inactive; Stability (Serum [20]): Stable; Stability (Serum [21]): Stable |
| CC/C=C\C/C=C\C/C=C\C/C=C\C/C=C\C/C=C\CCC(=O)Nc1ccccc1C(C)C |  | 6.5 µM | 8.5 µM |  |  |  |  |  |  |  |  |  |  |  |  |  |  |  |
| CC(C)c1ccccc1O |  |  |  | 93.7% | inactive | inactive | 88.8% | 1.5% | 2.2% | 4.9% | 9% | inactive | inactive | inactive | inactive | Non-toxic | Non-toxic |  |
| Oc1ccccc1C1CCCCC1 |  |  |  |  |  |  |  |  |  |  |  |  |  |  |  |  |  | growth inhibition (GI) (MDA-MB-231 [23]): Active |
